Rows were chosen to be rich in hits. Some 0.77% of all compounds tested hit in one or more screens of this group.
mIAP inh = blocks mouse intestinal alkaline phosphatase; purified mouse IAP, CDP-Star luminescence, 30 min; inhibition, % at 10 µM; 0.2% of 330,000 active;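 active = inhibition of at least 40% at 10 µM in the primary screen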;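 also: plate controls were DMSO with enzyme for no effect and no enzyme wells for full effect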
bIAP act = intestinal alkaline phosphatase (bovine) activation; 0.17% of 200,000 active; activation factor at 20 µM; purified bovine IAP, CDP-star luminescence, 30 min; stronger effect = higher value; fold of DMSO-control signal, blank-subtracted;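 active = activation factor of 2 or more at 20 µM, a signal rise over negative controls twice the positive control's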
hIAP block = human IAP inhibition; P09923; purified IAP, CDP-Star luminescence, 30 min; inhibition, % at 10 µM; 0.12% of 330,000 active; AID 2544;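 active = inhibition reaching a set limit with compound at 10 µM in the primary screen, cut at about 35% in these data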;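 also: plate controls were DMSO wells with enzyme for no effect and no-enzyme buffer wells for full effect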
Target sequence (P09923 whole entry, looked up): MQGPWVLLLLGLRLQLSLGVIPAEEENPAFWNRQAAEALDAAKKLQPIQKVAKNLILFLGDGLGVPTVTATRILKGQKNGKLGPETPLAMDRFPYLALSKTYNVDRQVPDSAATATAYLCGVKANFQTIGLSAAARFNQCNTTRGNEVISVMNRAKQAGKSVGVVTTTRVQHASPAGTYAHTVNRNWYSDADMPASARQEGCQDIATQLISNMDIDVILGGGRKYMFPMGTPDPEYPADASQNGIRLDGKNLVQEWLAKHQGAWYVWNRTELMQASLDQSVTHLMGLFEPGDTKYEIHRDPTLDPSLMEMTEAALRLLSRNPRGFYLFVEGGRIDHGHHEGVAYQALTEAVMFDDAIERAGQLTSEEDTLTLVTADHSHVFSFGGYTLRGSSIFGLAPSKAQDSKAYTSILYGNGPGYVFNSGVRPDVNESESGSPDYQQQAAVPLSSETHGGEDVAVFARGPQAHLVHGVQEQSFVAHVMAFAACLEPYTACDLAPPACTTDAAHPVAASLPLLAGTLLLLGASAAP
bIAP inh = intestinal alkaline phosphatase (bovine) inhibition; purified bovine IAP, CDP-star luminescence, 30 min; inhibition, % at 20 µM; 190,000 tested, under 10 active;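 active = over 50% inhibition of intestinal alkaline phosphatase at 20 µM in the single-dose screen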
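System: Purified bovine intestinal alkaline phosphatase (IAP) enzyme | Input: IAP diluted 1/65,000,000 in the well | Also added: CDP-star chemiluminescent phosphatase substrate, 30 µM final | Dosing: 20 µM single dose | Times: Enzyme reaction for 30 min at room temperature | Detection: Luminescence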
mIAP act = increases mouse intestinal alkaline phosphatase activity | 0.24% of 330,000 active | muIAP, CDP-Star luminescence, 30 min; stronger effect = higher value; 1 = vehicle-only enzyme signal, 0 = enzyme-free wells | AID 2805 | activation factor at 10 µM;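 active = activation factor of at least 2 at 20 µM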
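Assay system: mouse IAP enzyme; reagent: chemiluminescent substrate CDP-Star; dosing: test compounds delivered from DMSO solution; schedule: 30 min at room temperature; measured by: luminescence from enzymatic CDP-Star hydrolysis; controls: DMSO-only wells and no-enzyme negative control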
hIAP act = human IAP activation; activation factor at 10 µM; AID 2524; purified human IAP, CDP-Star luminescence, 30 min; stronger effect = higher value; 1 = vehicle-only enzyme, 0 = enzyme-free background; 0.16% of 330,000 active; P09923;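 active = activation factor of the enzyme at least 2-fold when tested at 20 µM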
mIAP inh confirm = mouse IAP inhibition confirmation; shares compounds with mIAP inh; purified mouse IAP, CDP-Star luminescence, 30 min; inhibition, % at 10 µM; 4.7% of 11,000 active;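 active = inhibition of at least 40% at 10 µM in either of the two replicates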;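 also: plate controls were DMSO wells with enzyme for no effect and buffer wells lacking enzyme for full effect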
The depositor's hits bear a star; x = no result shown; ! = a repeat was not active.

SMILES	mIAP inh	bIAP act	hIAP block	bIAP inh	mIAP act	hIAP act	mIAP inh confirm
COc1cc(/C=N/NC(=O)c2cc(O)cc(O)c2)ccc1OC(=O)c1ccccc1	49.8*	x	6.2	x	0.502	0.938	57.1*
O=C(O)c1ccccc1C(=O)NCCCn1ccnc1	-12.9	x	-42.3	x	1.13	1.42	x
O=C(NN1C(=O)/C(=C\c2ccc(O)c([N+](=O)[O-])c2)SC1=S)c1ccccc1Cl	43.6*	x	18.2	x	0.564	0.818	48.8*
CCOc1ccc(C2Nc3ccc4ccccc4c3-c3c2c(=O)oc2ccccc32)cc1 (stereo not drawn)	1.7	1.7	1.0	-70.0	0.983	0.99	x
Brc1ccc(C2Nc3cccc4cccc(c34)N2)o1	43.6*	0.8	12.9	19.8	0.564	0.871	52.8*
COc1ccccc1N1CCN(S(=O)(=O)CCNC(=O)C23CC4CC(CC(C4)C2)C3)CC1	-1.3	x	28.4	x	1.01	0.716	x
NS(=O)(=O)c1ccc(N=Nc2c(=O)[nH]n3c(=O)c4c([nH]c23)CCCC4)cc1	47.8*	0.5	-66.2	x	0.522	1.66	62.8*
Cc1ccc2[nH]c(=O)c(C(c3nnnn3C3CCCC3)N3CCCc4ccccc43)cc2c1 (stereo not drawn)	56.7*	1	12.0	4.3	0.433	0.88	59.9*
Oc1cc2c(cc1O)[C@H]1c3ccc(O)c(O)c3OC[C@@]1(O)C2	60.3*	x	7.8	x	0.397	0.922	53.1*
O=C(CCCc1ccccc1)Nc1ccnn1C1CCN(Cc2ccccc2)CC1	-56.4	x	-95.0	x	1.56	1.95	x
Cc1cccc(NS(=O)(=O)c2ccc(C)c(C(=O)NCCCN3CCOCC3)c2)c1	-0.6	x	9.2	x	1.01	0.908	x
CCCCOc1[nH]c2nc(-c3ccco3)n(Cc3ccco3)c(=N)c2c1C#N	63.0*	1	-1.7	-2.5	0.37	1.02	68.1*
Cc1ccc(S(=O)(=O)Nc2ccc3c(c2)CC(=O)N([C@H](C)CO)C[C@@H](C)[C@H](CN(C)S(=O)(=O)c2ccccc2)O3)cc1	2.7	x	-6.6	x	0.973	1.07	x
COc1cccc(NC(=O)Nc2ccc3c(c2)CCC3)c1	-336.2	x	-51.5	x	4.36*	1.51	-190.5
S=c1[nH]nc(-c2cc(-c3ccco3)[nH]n2)n1-c1ccccc1Cl	57.2*	1.3	-26.8	-28.7	0.428	1.27	74.2*
OCCNc1ncnc2c1c(-c1ccccc1)c(-c1ccccc1)n2Cc1ccco1	-0.6	1.1	17.0	-12.9	1.01	0.83	x
Cc1cccc(NC(=O)c2cc(S(=O)(=O)N3CCCCC3)ccc2Cl)n1	9.3	x	-5.4	x	0.907	1.05	x
CC(=O)Oc1cc(C(=O)OCC(=O)N2CCc3ccccc3C2)cc(OC(C)=O)c1OC(C)=O	45.5*	x	-27.4	x	0.545	1.27	51.2*
Cc1cccc(C(C)C)c1NC(=O)COC(=O)CCN1C(=O)C2CC=CCC2C1=O (stereo not drawn)	-8.5	x	9.5	x	1.08	0.905	x
O=C1CC(c2ccc(O)c(O)c2)Oc2c1ccc(O)c2O (stereo not drawn)	77.9*	x	27.6	x	0.221	0.724	80.9*
O=C(NCCc1cccc(Cl)c1)c1ccc(OC2CCN(Cc3ccccn3)CC2)cc1	-19.5	x	-36.5	x	1.2	1.36	x
O=C(NCC(=O)N1CCCCCC1)c1ccc(Cl)cc1	1.2	x	1.7	x	0.988	0.983	x
Cc1ccc(NC(=O)C2CC(=O)n3c(nc4ccccc43)N2)cc1Cl (stereo not drawn)	-258.2	2.4*	-91.5	-136.4	3.58*	1.92	-125.1
FC(F)(F)c1cccc(NC(=S)NNC(=S)Nc2ccc(Cl)cc2)c1	11.7	x	6.5	x	0.883	0.935	x
COc1cccc(NC(=O)NC(C)C2CC3CCC2C3)c1 (stereo not drawn)	-167.0	1.1	6.4	-9.1	2.67*	0.936	-96.6
SMILES	mIAP inh	bIAP act	hIAP block	bIAP inh	mIAP act	hIAP act	mIAP inh confirm
CCC(C)c1ccc(NC(=O)Nc2cnccn2)cc1 (stereo not drawn)	-7.2	x	-0.1	x	1.07	1	x
CCCSC1=N/C(=C\C=C\c2ccco2)C(=O)S1	44.6*	0.7	5.5	31.2	0.554	0.945	60.7*
O=C(CNC(=O)OCc1ccccc1)Nc1ccc(F)cc1	-10.9	x	0.6	x	1.11	0.994	x
C=Cc1c(C)c2cc3[nH]c(cc4nc(cc5nc(cc1[nH]2)C(C)=C5CCC(=O)O)C(CCC(=O)O)=C4C)c(C)c3C=C	42.1*!	x	14.0	x	0.579	0.86	42.1*
CCOC(=O)Cn1c(=O)c2c(nc3n2CC(C)CN3Cc2ccccc2)n(C)c1=O (stereo not drawn)	-8.7	x	-12.3	x	1.09	1.12	x
O=C1CSC(=S)N1/N=C/c1ccc(Cl)c([N+](=O)[O-])c1	50.5*	x	-3.2	x	0.495	1.03	48.0*
O=C(Nc1cc(-c2ccccc2)[nH]n1)c1ccccc1F	-7.1	x	-16.1	x	1.07	1.16	x
CCOC(=O)c1cnc(SCC(=O)c2ccc(C)cc2)nc1N	2.5	0.9	12.8	7.3	0.975	0.872	x
CCn1c(CC(=O)Nc2ccccc2)nnc1SCc1nc2ccccc2c(=O)[nH]1	10.3	x	-4.6	x	0.897	1.05	x
CC(C)(C)OC(=O)NCCCC[C@H](NC(=O)c1nc[nH]c1C(=O)NCc1ccccc1)C(=O)OC(C)(C)C	-34.5	1.2	-50.0	-17.0	1.34	1.5	x
CCOc1ccc(S(=O)(=O)Nc2ccc(O)c(Sc3ncn[nH]3)c2)cc1	44.2*	1	-5.7	-2.6	0.558	1.06	62.0*
Cc1cc(C)cc(NC2=NC3(CCCCC3)N=C(N)N2)c1	-199.2	3.7*	1.1	-269.4	2.99*	0.99	-222.4
N#Cc1cccc(NC(=O)CCNS(=O)(=O)c2ccc3[nH]c(=O)oc3c2)c1	74.9*	x	16.7	x	0.251	0.833	74.6*
O=C(Nc1ccncc1)Nc1ccc(F)c(Cl)c1	-63.6	1	4.5	3.8	1.64	0.955	x
CN(CC(=O)Nc1ccccc1Cl)C(=O)CN1C(=O)NC(c2ccccc2)(c2ccccc2)C1=O	-24.8	x	0.6	x	1.25	0.994	x
O=C(O)CNS(=O)(=O)c1ccc2c3c(cccc13)C(=O)N2	47.6*	x	-9.9	x	0.524	1.1	49.2*
CCN(CC)S(=O)(=O)c1cccc(NC(=O)CC2CCCC2)c1	-2.4	x	-7.3	x	1.02	1.07	x
CCCNC(=O)c1ccc2c(=O)n(Cc3ccco3)c(=S)[nH]c2c1	63.7*	1	2.8	-0.4	0.363	0.972	66.4*
